Compound activity: PubChem BioAssay, several laboratories
A selection: hits, their analogues and other compounds. The true share with any hit is near 1.8%.
Runt-SMMHC FRET: inhibitors of human RUNX1 Runt domain binding to CBFb-SMMHC | Cerulean-Runt/Venus-CBFb-SMMHC FRET ratio 530/480, 1 h | inhibition, % at 20 µM | actives 0.74% (n = 220,000);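 active = mean inhibition across duplicate retests at 20 µM reaching about 50%, limit read from the data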;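 note: inhibitors lower the FRET ratio by blocking Runt binding to CBFb-SMMHC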
Target sequence (Q01196 whole entry, looked up, the tested form may be a part): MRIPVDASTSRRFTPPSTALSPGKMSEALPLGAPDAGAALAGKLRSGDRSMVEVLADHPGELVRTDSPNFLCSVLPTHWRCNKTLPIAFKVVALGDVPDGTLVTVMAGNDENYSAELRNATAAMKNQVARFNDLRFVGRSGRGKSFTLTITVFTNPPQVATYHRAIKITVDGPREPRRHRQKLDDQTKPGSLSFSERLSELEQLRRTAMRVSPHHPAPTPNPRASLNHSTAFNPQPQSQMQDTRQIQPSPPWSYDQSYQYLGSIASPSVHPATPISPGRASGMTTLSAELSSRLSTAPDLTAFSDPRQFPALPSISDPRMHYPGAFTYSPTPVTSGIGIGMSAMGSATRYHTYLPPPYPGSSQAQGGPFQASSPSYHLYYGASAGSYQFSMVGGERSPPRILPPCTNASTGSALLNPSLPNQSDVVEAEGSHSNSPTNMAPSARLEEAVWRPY
Target sequence (Q13951 whole entry, looked up, the tested form may be a part): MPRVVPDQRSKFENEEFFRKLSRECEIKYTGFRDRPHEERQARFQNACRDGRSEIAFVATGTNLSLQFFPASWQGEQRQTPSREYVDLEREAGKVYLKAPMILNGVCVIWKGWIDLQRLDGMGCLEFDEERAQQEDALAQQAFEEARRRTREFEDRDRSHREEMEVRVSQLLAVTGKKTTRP
Runt-CBFb FRET: Runt domain-CBFb interaction inhibition | inhibition, % at 20 µM | actives 0.46% (n = 220,000) | Cerulean-Runt/Venus-CBFb FRET ratio 530/480, 1 h;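 active = inhibition over about 50% at 20 µM in the single-dose screen, limit read from the data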
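Assay system: Cerulean-Runt domain fusion protein, energy donor; Signal: fluorescence energy transfer, 422 nm excitation, 530/480 nm emission; Timing: 1 h compound exposure, room temperature; Control set: unlabeled CBFb; Medium: Tris buffer pH 7.5 with salts and BSA; Compound: single test concentration of 20 µM, 1% DMSO final; Probe or stimulus: Venus-CBFb 100 nM.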
Rce1 inh: blocks yeast Ras-converting enzyme | actives 0.27% (n = 290,000) | yeast membranes, quenched prenylated peptide cleavage fluorescence | calls only | Q03530;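 active = fall in fluorescence gain of 50% or more versus controls, with final raw signal at or below 3038400; inconclusive = same 50% fall but final raw signal above 3038400; inactive = fall in fluorescence gain under 50%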
Platelet DG rel: platelet dense granule release activity | AID 1663 | inhibition, %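 (compounds screened at 7.5 µM in platelet-rich plasma)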 | actives 0.22% (n = 300,000) | human platelet-rich plasma, SFLLRN dense granule ATP release, luminescence;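 active = mean replicate score, as percent of positive control, at or above 50; inconclusive = mean below 50 but at least one replicate at or above 50; inactive = mean and every replicate below 50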
RanGTP-Impb inh: disruptors of Ran-importin-beta complex formation – biochemical, FRET, CFP-Ran, YFP-importin-beta, homogeneous, primary screen; cell-free CFP-Ran/YFP-importin-beta FRET ratio; actives 1.1% (n = 300,000); inhibition, % (concentration not given with the values); AID 2216;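 active = more than half of the replicate wells show a fall in the fluorescence ratio signal beyond about 16%, limit read from the data, passing the limit was not always enough; inconclusive = exactly half of the replicate wells pass the set limit; inactive = fewer than half of replicates pass the limit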
RUNX1 CBFb TR: Runt-CBFb binding inhibition; shares compounds with Runt-CBFb FRET; TR-FRET RUNX1 Runt domain-CBFb binding; inhibition, % at 20 µM; actives 20% (n = 480); AID 1502; in the data active = inhibition above about 40%
Each line names hits and unclear results; the compound was inactive in the other large screens (follow-up assays come after a bar, where shown).

CCOc1c(Cl)cc(/C=N/NC(N)=S)cc1OC	none
N#CC1=C2SCCN2C(=O)C(C#N)C12CCCCC2 (stereo not given)	Runt-CBFb FRET 56 | RUNX1 CBFb TR inactive
O=S(=O)(c1ccccc1)N1CCN(CCO)CC1	none (no result: Runt-SMMHC FRET, Runt-CBFb FRET)
Cc1ccccc1C(=O)O/N=C(\N)c1ccc([N+](=O)[O-])cc1	none (no result: Runt-SMMHC FRET, Runt-CBFb FRET)
c1ccc(-c2csc(NNC3=NCCCCC3)n2)cc1	Runt-CBFb FRET 51 | RUNX1 CBFb TR 44
CCOC(=O)N/N=C(/C)c1ccc(N2C(=O)C3CCCCC3C2=O)cc1 (stereo not given)	none
COc1cccc(OC)c1C(=O)Nc1ccccc1N1CCCCC1	RanGTP-Impb inh inconclusive (no result: Runt-SMMHC FRET, Runt-CBFb FRET)
NC(=O)c1ccccc1NC(=O)CCn1c(=S)oc2ccccc21	none (no result: Runt-SMMHC FRET, Runt-CBFb FRET)
Cc1cccc(C(=O)O/N=C(\N)Cc2ccc([N+](=O)[O-])cc2)c1	none
COc1ccc(/C=N/NC(=O)c2nc(-c3ccccc3)n(-c3ccccc3)n2)cc1OC	Runt-CBFb FRET 76 | RUNX1 CBFb TR inactive
Cc1cc(O)ccc1N/C=C(\C#N)c1nc2ccccc2o1	Runt-CBFb FRET 53 | RUNX1 CBFb TR inactive
CN1CCN(C(=O)c2cnn(-c3ccccc3)c2NC(=O)c2ccc(Br)cc2)CC1	none (no result: Runt-SMMHC FRET, Runt-CBFb FRET)
O=C(Nc1cccnc1)c1ccco1	none
O=C1C(O)CC2c3ccccc3CC3(CCCC3)N12 (stereo not given)	Runt-CBFb FRET 58 | RUNX1 CBFb TR inactive
S=c1nccc(-c2cccs2)[nH]1	Runt-CBFb FRET 65 (no result: Rce1 inh) | RUNX1 CBFb TR inactive
CCn1c(CNC(=O)c2ccccc2Br)nnc1SCC(=O)NC1=NCCS1	none (no result: Runt-SMMHC FRET, Runt-CBFb FRET)
CCOc1cc(C(=O)NC2CC(C)(C)NC(C)(C)C2)cc(OCC)c1OCC	none (no result: Runt-SMMHC FRET, Runt-CBFb FRET, Rce1 inh)
COC1CCCN(C(=O)c2ccc(OC3CCN(CCc4ccccc4)CC3)cc2)C1 (stereo not given)	none
Cc1ccccc1NC(=S)N(CCN1CCOCC1)Cc1ccccc1F	none
CC1(C)C(N(O)C(=O)Nc2ccccc2)N(c2cccc(Cl)c2)C(=O)N1O (stereo not given)	Runt-CBFb FRET 53 (no result: Rce1 inh) | RUNX1 CBFb TR inactive
O=C(NCC(c1ccco1)N1CCN(c2ccccc2F)CC1)C(=O)NC1CCCC1 (stereo not given)	none (no result: Runt-SMMHC FRET, Runt-CBFb FRET, Platelet DG rel)
CCCCn1c(-c2ccncc2)nc2c1c(=O)[nH]c(=O)n2CC(C)C	Runt-CBFb FRET 75 | RUNX1 CBFb TR inactive
Cc1cc(C)nc(SCC(=O)c2cc3ccccc3oc2=O)n1	Runt-CBFb FRET 54 | RUNX1 CBFb TR inactive
CN(C)c1c(N)c(=O)oc2ccccc12	none
CCCn1nc(NC(=O)C2CCCO2)c2cc3cccc(C)c3nc21 (stereo not given)	Runt-SMMHC FRET 82, Runt-CBFb FRET 62, RanGTP-Impb inh 68 | RUNX1 CBFb TR inactive
COc1ccc2ccccc2c1C(O)c1nccn1C (stereo not given)	Runt-SMMHC FRET 115, Runt-CBFb FRET 55 | RUNX1 CBFb TR inactive
Cc1cccc(N2CCN(CC(=O)Nc3ccc(S(=O)(=O)N4CCOCC4)cc3)CC2)c1C	none (no result: Runt-SMMHC FRET, Runt-CBFb FRET)
Cc1ccc(OCC(=O)N/N=C/c2cccc3cccnc23)cc1	none (no result: Runt-SMMHC FRET, Runt-CBFb FRET, Rce1 inh)
O=C(CCc1ccc(S(=O)(=O)NC2CCCCC2)cc1)Nc1ccccc1	none
COc1ccc(-n2c(=O)cc(N3CCN(Cc4ccccc4)CC3)[nH]c2=O)cc1	RanGTP-Impb inh inconclusive (no result: Runt-CBFb FRET)
CC(C)NC(=O)c1cccc(Cn2cc(Cl)cn2)c1	Runt-CBFb FRET 54 | RUNX1 CBFb TR inactive
CC(C)=CCOc1ccc2ccc(=O)oc2c1	none
O=C(Nc1cc2c(cc1Cl)OCCCO2)c1ccc(F)cc1	none
CCCCc1cc(=O)oc2c(CN(C)C)c(O)c(Cl)cc12	Runt-SMMHC FRET 156, Runt-CBFb FRET 75, Rce1 inh inconclusive (no result: RanGTP-Impb inh) | RUNX1 CBFb TR inactive
C=CCNC(=O)/C(C#N)=C/c1c(N(Cc2ccccc2)Cc2ccccc2)nc2ccccn2c1=O	Runt-SMMHC FRET 71, Runt-CBFb FRET 51 | RUNX1 CBFb TR inactive
O=C(CSc1nc2ccccc2o1)c1cc2ccccc2oc1=O	none (no result: Rce1 inh, Platelet DG rel, RanGTP-Impb inh)
Oc1ccc(-c2cnns2)c(O)c1	Runt-CBFb FRET 73 (no result: Runt-SMMHC FRET) | RUNX1 CBFb TR 58
c1ccc(-c2onc3cc4c(cc23)OCCO4)cc1	Runt-SMMHC FRET 104, Runt-CBFb FRET 77 | RUNX1 CBFb TR inactive
CCOC(=O)c1c(NC(=S)Nc2ccc(OCC)cc2)sc2c1CCN(C)C2	Runt-SMMHC FRET 52, Runt-CBFb FRET 82, RanGTP-Impb inh 19 (no result: Platelet DG rel) | RUNX1 CBFb TR inactive
CC(=O)N1CC[n+]2c(-c3ccc(Cl)cc3)csc21	Runt-SMMHC FRET 58, Runt-CBFb FRET 60 | RUNX1 CBFb TR inactive
CCc1nc2sc3c(O)cc(=O)[nH]c3c2cc1C	Runt-CBFb FRET 52 | RUNX1 CBFb TR 54
CCOC(=O)CC(=O)CSc1nc(CC)c(C)cc1C#N	Runt-CBFb FRET 53 | RUNX1 CBFb TR inactive
COc1cccc(C2C(C(=O)Nc3nc4ccccc4s3)=C(C)NC3=C2C(=O)CC(C)(C)C3)c1OC (stereo not given)	Runt-SMMHC FRET 82, Runt-CBFb FRET 54, RanGTP-Impb inh 69 | RUNX1 CBFb TR inactive
O=C(NNC(=O)c1cc(O)c(O)c(O)c1)NC1CCCCC1	Runt-CBFb FRET 55 | RUNX1 CBFb TR 61
Oc1ccc(-c2csc(-c3cccnc3)n2)cc1O	Runt-CBFb FRET 53 | RUNX1 CBFb TR 68
CCN1C(=O)N/C(=C/c2ccc(C)o2)C1=O	none
Oc1ccc(-c2csc(Nc3ncccn3)n2)cc1O	Runt-CBFb FRET 50 | RUNX1 CBFb TR 42
COc1ccccc1CCn1c(N)c(C#N)c2nc3ccccc3nc21	Runt-SMMHC FRET 140, Runt-CBFb FRET 80, RanGTP-Impb inh 56 | RUNX1 CBFb TR inactive
COC(=O)C1=C(CSc2nc3c(cc2C#N)CN(C)CC3)OC(N)=C(C#N)C1c1ccccc1F (stereo not given)	Runt-CBFb FRET 58, RanGTP-Impb inh 24 (no result: Runt-SMMHC FRET) | RUNX1 CBFb TR 55
CNC(=O)/C(C#N)=C/c1c(N2CC(C)OC(C)C2)nc2ccccn2c1=O (stereo not given)	Runt-SMMHC FRET 121, Runt-CBFb FRET 94, RanGTP-Impb inh inconclusive | RUNX1 CBFb TR inactive
CC1CCCC(NC(=O)C2CCN(S(=O)(=O)N3CCCCC3)CC2)C1C (stereo not given)	none
CC(=O)N1CCN(c2ccc(NC(=S)NC(=O)c3ccc(C)c([N+](=O)[O-])c3)cc2)CC1	none
O=C(CSc1ncnc2ccccc12)c1cccs1	Runt-SMMHC FRET 90, Runt-CBFb FRET 54 | RUNX1 CBFb TR inactive
O=c1oc2c(-c3ccc([N+](=O)[O-])cc3)cc(O)cc2s1	Runt-CBFb FRET 56 | RUNX1 CBFb TR inactive
CCOc1cc(/C=C2\N=C(SC(C)C(N)=O)N(c3ccc(OC(F)F)cc3)C2=O)ccc1O (stereo not given)	none (no result: Runt-SMMHC FRET, Runt-CBFb FRET)
Cc1cccn2c(=O)c3cc(C(=O)NCCCN4CCOCC4)n(C)c3nc12	none (no result: Rce1 inh, Platelet DG rel, RanGTP-Impb inh)
CCN(CC)c1ccc(/C=N/NC(=O)c2ccco2)c(O)c1	Runt-SMMHC FRET 82, Runt-CBFb FRET 75, RanGTP-Impb inh 63 | RUNX1 CBFb TR inactive
